From ChEMBL document CHEMBL3877334, “Structural Requirements of HDAC Inhibitors: SAHA Analogues Modified at the C2 Position Display HDAC6/8 Selectivity” (ACS Med Chem Lett, 2017)
The source made the active and inactive calls. No cut-off for these calls is given here.

What was measured:
cells [1] = type: functional, cell-based; settings: Homo sapiens, U-937, 44 h
[2] = target: T1, Protein deacetylase HDAC6 (Homo sapiens) (UniProt Q9UBN7); test: Inhibition of HDAC6 in human U937 cells assessed as increase in alpha-tubulin acetylation at Lys-40 residue after 18 hrs by Western blot method; type: cell-based; settings: U-937
T1 sequence (whole entry): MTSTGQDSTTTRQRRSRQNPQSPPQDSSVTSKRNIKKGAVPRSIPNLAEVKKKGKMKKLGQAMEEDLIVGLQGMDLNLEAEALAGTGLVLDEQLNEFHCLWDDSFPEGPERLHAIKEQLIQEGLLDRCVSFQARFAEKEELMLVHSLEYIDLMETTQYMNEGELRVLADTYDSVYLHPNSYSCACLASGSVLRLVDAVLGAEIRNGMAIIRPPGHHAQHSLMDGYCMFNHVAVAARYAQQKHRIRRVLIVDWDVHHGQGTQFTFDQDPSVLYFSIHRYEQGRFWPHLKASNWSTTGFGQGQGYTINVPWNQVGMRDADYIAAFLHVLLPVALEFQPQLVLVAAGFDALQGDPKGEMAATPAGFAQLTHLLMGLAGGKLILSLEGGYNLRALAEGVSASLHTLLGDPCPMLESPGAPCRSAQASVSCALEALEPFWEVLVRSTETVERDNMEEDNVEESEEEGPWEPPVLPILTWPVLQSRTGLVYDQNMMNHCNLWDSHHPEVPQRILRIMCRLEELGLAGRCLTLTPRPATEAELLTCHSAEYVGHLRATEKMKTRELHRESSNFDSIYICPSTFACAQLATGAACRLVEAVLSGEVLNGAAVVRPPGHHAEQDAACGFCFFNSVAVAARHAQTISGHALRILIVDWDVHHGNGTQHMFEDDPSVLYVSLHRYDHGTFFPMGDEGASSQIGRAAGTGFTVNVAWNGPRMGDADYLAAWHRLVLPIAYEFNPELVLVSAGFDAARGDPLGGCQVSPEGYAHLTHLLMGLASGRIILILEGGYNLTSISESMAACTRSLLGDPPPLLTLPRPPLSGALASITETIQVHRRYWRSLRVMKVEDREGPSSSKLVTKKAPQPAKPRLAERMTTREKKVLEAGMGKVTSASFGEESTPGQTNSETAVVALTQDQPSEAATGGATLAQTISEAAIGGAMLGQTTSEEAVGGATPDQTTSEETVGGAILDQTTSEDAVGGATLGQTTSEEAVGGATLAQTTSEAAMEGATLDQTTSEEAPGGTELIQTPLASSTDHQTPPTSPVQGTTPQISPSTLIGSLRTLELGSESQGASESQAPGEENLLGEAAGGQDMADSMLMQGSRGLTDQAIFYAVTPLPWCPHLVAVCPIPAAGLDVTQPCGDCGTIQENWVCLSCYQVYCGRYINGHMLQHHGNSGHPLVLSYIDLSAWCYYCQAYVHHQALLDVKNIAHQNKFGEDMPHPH
Procedure, shortened: (§1)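 U937 myeloid leukemia cells were treated with compound, with a 1% DMSO control. For the concentration series the range was 10–60 μM. Cells were then lysed, run on SDS-PAGE and Western blotted for acetyl-α-tubulin and acetyl-histone H3, with GAPDH as load control. Band intensities were quantified as fold increase, given as mean of four independent trials with standard error.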

cells [3] = type: functional, cell-based; settings: Homo sapiens, MOLM-13, 44 h
HeLa S3 [4] = test: Selectivity ratio of IC50 for HDAC3 in human HeLaS3 cells to IC50 for full length human C-terminal His-tag HDAC8 expressed in baculovirus expression system
cells [5] = type: functional, cell-based; settings: Homo sapiens, Jurkat, 44 h
Histone deacetylase 3 = Histone deacetylase 3 (Homo sapiens, UniProt O15379); test: Inhibition of HDAC3 in human HeLaS3 cells preincubated for 15 mins followed by HDAC-Glo substrate addition measured after 30 to 45 mins by ELISA; type: cell-based, HeLa S3
HeLa S3 [6] = test: Selectivity ratio of IC50 for HDAC1 in human HeLaS3 cells to IC50 for HDAC6 in human HeLaS3 cells; type: cell-based
Procedure, shortened: (§2)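 Ratio of IC50 values measured with the ELISA-based HDAC activity assay using mammalian-derived HDAC isoforms. Each IC50 is the mean of at least two independent trials with standard error.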

HeLa S3 [7] = test: Selectivity ratio of IC50 for HDAC2 in human HeLaS3 cells to IC50 for full length human C-terminal His-tag HDAC8 expressed in baculovirus expression system
Histone deacetylase 1 = Histone deacetylase 1 (Homo sapiens, UniProt Q13547); test: Inhibition of HDAC1 in human HeLaS3 cells preincubated for 15 mins followed by HDAC-Glo substrate addition measured after 30 to 45 mins by ELISA; type: cell-based, HeLa S3
HeLa S3 [8] = test: Selectivity ratio of IC50 for HDAC2 in human HeLaS3 cells to IC50 for HDAC6 in human HeLaS3 cells; type: cell-based
Procedure, shortened: as §2

Histone deacetylase 8 = target: T2, Histone deacetylase 8 (Homo sapiens, UniProt Q9BY41); test: Inhibition of full length human C-terminal His-tag HDAC8 expressed in baculovirus expression system preincubated for 15 mins followed by HDAC-Glo substrate addition measured after 30 to 45 mins by ELISA
T2 sequence (Q9BY41 whole entry): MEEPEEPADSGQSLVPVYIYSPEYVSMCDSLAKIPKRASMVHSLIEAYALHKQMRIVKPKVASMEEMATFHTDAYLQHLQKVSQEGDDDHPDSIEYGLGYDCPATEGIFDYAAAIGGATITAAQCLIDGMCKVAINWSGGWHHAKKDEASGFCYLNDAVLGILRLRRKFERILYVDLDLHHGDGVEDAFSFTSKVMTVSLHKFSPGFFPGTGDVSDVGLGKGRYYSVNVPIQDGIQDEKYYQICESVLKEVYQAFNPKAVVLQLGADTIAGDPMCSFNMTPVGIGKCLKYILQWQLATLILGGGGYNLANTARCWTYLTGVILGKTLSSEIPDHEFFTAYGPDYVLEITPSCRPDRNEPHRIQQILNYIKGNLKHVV

[9] = Cytotoxicity against human Jurkat cells assessed as cell viability at 10 uM after 44 hrs by MTT assay relative to control; type: functional; settings: read-out: Activity
Procedure, shortened: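 MTT viability assay in Jurkat cells at 1 and 10 μM. Data are mean percent viability from at least three independent trials with standard error.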

HeLa S3 [10] = test: Selectivity ratio of IC50 for HDAC1 in human HeLaS3 cells to IC50 for full length human C-terminal His-tag HDAC8 expressed in baculovirus expression system
HeLa S3 [11] = test: Selectivity ratio of IC50 for HDAC3 in human HeLaS3 cells to IC50 for HDAC6 in human HeLaS3 cells; type: cell-based
Procedure, shortened: as §2

[12] = target: T1, Protein deacetylase HDAC6 (Homo sapiens); test: Inhibition of HDAC6 in human U937 cells assessed as increase in alpha-tubulin acetylation at Lys-40 residue at 30 uM after 18 hrs by Western blot method; type: cell-based; settings: U-937
Procedure, shortened: as §1

Histone deacetylase 2 = Histone deacetylase 2 (Homo sapiens, UniProt Q92769); test: Inhibition of HDAC2 in human HeLaS3 cells preincubated for 15 mins followed by HDAC-Glo substrate addition measured after 30 to 45 mins by ELISA; type: cell-based, HeLa S3
[13] = target: T3, Protein deacetylase HDAC6 (Homo sapiens, UniProt Q9UBN7); test: Inhibition of HDAC6 in human HeLaS3 cells preincubated for 15 mins followed by HDAC-Glo substrate addition measured after 30 to 45 mins by ELISA; type: cell-based, HeLa S3
T3 sequence (Q9UBN7 whole entry): T1 sequence (whole entry)

[14] = target: T1, Protein deacetylase HDAC6 (Homo sapiens); test: Inhibition of HDAC6 in human HeLaS3 cells at 5 uM preincubated for 15 mins followed by HDAC-Glo substrate addition measured after 30 to 45 mins by ELISA; type: cell-based; settings: HeLa S3
Procedure, shortened: (§3)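 ELISA-based HDAC activity assay using mammalian-derived HDAC1, -2, -3 and -6. Each analogue was screened at a single concentration, 5 or 10 μM. Data are mean percent deacetylase activity from at least three independent trials with standard error.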

[15] = target: T1, Protein deacetylase HDAC6 (Homo sapiens); test: Inhibition of HDAC6 in human HeLaS3 cells at 10 uM preincubated for 15 mins followed by HDAC-Glo substrate addition measured after 30 to 45 mins by ELISA; type: cell-based; settings: HeLa S3
Procedure, shortened: as §3

Sequence of Histone deacetylase 2 (Q92769 whole entry): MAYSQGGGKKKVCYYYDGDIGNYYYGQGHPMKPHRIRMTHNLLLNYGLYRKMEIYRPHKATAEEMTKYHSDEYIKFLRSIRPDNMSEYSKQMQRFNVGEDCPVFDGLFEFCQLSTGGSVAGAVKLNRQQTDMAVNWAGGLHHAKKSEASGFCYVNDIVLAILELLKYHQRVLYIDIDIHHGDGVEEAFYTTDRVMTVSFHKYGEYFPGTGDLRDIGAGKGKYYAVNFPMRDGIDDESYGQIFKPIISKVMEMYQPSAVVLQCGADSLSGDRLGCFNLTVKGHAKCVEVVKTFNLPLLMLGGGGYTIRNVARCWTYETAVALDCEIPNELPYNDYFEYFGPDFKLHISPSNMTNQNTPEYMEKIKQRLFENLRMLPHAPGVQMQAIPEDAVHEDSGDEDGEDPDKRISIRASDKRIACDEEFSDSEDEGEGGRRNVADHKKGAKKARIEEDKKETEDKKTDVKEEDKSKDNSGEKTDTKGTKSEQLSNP
Sequence of Histone deacetylase 3 (O15379 whole entry): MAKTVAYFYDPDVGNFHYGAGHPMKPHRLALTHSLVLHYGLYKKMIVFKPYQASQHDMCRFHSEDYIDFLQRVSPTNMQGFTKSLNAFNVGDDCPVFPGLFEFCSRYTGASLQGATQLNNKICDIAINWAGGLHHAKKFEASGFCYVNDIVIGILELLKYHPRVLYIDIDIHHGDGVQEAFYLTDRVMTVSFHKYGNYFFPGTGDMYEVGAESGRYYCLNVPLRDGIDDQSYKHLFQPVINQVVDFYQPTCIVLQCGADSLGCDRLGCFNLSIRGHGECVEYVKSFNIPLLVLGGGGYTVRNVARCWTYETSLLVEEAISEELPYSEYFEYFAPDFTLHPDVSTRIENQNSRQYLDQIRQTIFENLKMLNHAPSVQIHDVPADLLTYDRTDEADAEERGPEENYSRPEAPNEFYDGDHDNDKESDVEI
Sequence of Histone deacetylase 1 (Q13547 whole entry): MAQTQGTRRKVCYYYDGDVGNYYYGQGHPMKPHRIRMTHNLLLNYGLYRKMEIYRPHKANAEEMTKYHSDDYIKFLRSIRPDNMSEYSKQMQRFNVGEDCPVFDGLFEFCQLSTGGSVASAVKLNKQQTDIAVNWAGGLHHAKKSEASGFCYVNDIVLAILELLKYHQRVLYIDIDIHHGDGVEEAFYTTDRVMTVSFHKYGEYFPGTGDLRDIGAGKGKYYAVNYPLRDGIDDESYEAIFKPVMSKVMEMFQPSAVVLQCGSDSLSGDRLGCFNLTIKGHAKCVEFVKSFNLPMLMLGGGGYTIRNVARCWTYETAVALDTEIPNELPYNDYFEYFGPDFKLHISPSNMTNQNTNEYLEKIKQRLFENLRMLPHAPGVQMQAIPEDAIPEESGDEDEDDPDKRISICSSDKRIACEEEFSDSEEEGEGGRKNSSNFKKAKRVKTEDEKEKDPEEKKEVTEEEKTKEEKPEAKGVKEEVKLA

Row | SMILES | IC50 (Histone deacetylase 3) | IC50 (Histone deacetylase 1) | IC50 (Histone deacetylase 8) | IC50 (Histone deacetylase 2) | inhibition [14] | Ratio IC50 (HeLa S3 [4]) | Ratio IC50 (HeLa S3 [7]) | Ratio IC50 (HeLa S3 [10]) | also measured
1 | C=CCC(CCCCCC(=O)Nc1ccccc1)C(=O)NO (stereo not drawn) | – | – | – | – | Active | – | – | – | –
2 | CC(CCCCCC(=O)Nc1ccccc1)C(=O)NO (stereo not drawn) | – | – | – | – | Active | – | – | – | –
3 | CCCCC(CCCCCC(=O)Nc1ccccc1)C(=O)NO (stereo not drawn) | – | – | – | – | – | – | – | – | inhibition [15]: Active
4 | C#CCC(CCCCCC(=O)Nc1ccccc1)C(=O)NO (stereo not drawn) | – | – | – | – | Active | – | – | – | –
5 | CCCC(CCCCCC(=O)Nc1ccccc1)C(=O)NO (stereo not drawn) | – | – | – | – | Active | – | – | – | –
6 | CCC(CCCCCC(=O)Nc1ccccc1)C(=O)NO (stereo not drawn) | – | – | – | – | Active | – | – | – | –
7 | O=C(CCCCCC(Cc1ccccc1)C(=O)NO)Nc1ccccc1 (stereo not drawn) | 91 µM | 84 µM | 1.2 µM | 110 µM | Active | 33 to 92 | 33 to 92 | 33 to 92 | Ratio IC50 (HeLa S3 [6]): 33 to 92; Ratio IC50 (HeLa S3 [8]): 33 to 92; Ratio IC50 (HeLa S3 [11]): 33 to 92; inhibition [12]: Active; IC50 [13]: 1.5 µM

The next lines start with results.

Row | IC50 (Histone deacetylase 3) | IC50 (Histone deacetylase 1) | IC50 (Histone deacetylase 8) | IC50 (Histone deacetylase 2) | inhibition [14] | SMILES | Ratio IC50 (HeLa S3 [4]) | Ratio IC50 (HeLa S3 [7]) | Ratio IC50 (HeLa S3 [10]) | also measured
8 | 98 µM | 180 µM | 2 µM | 180 µM | Active | CCCCCCC(CCCCCC(=O)Nc1ccccc1)C(=O)NO (stereo not drawn) | 49 to 300 | 49 to 300 | 49 to 300 | EC50 (cells [1]): 13.8 µM; inhibition [2]: Dose-dependent effect; EC50 (cells [3]): 10.5 µM; EC50 (cells [5]): 11.8 µM; Ratio IC50 (HeLa S3 [6]): 49 to 300; Ratio IC50 (HeLa S3 [8]): 49 to 300; viability at 10 µM [9]: 47%; Ratio IC50 (HeLa S3 [11]): 49 to 300; inhibition [12]: Active; IC50 [13]: 0.6 µM
9 | 530 µM | 330 µM | 3.1 µM | 580 µM | – | CCCCCC[C@@H](CCCCCC(=O)Nc1ccccc1)C(=O)NO | 106 to 187 | 106 to 187 | 106 to 187 | –
10 | 43 µM | 48 µM | 1.3 µM | 58 µM | Active | CCCCCC(CCCCCC(=O)Nc1ccccc1)C(=O)NO (stereo not drawn) | 33 to 92 | 33 to 92 | 33 to 92 | Ratio IC50 (HeLa S3 [6]): 33 to 92; Ratio IC50 (HeLa S3 [8]): 33 to 92; Ratio IC50 (HeLa S3 [11]): 33 to 92; inhibition [12]: Active; IC50 [13]: 0.85 µM
11 | – | – | 0.71 µM | – | – | CCCCCC[C@H](CCCCCC(=O)Nc1ccccc1)C(=O)NO | – | – | – | –
